Among the data in ChEMBL document CHEMBL1629639, “Selectivity of TMC207 towards mycobacterial ATP synthase compared with that towards the eukaryotic homologue” (Antimicrob Agents Chemother, 2009) are MIC, inhibition and IC50 values, retold here.

The test system of experiment [1] is Mycobacterium tuberculosis. Nature of the experiment: Antimicrobial activity against Mycobacterium tuberculosis. The experiment is classed as functional.
Experiment [2] deals with Mycolicibacterium smegmatis. Nature of the experiment: Antimicrobial activity against Mycobacterium smegmatis. The experiment is classed as functional.
For experiment [3], the system named is OVCAR-3. Nature of the experiment: Inhibition of ATP synthase mediated ATP production in human OVCAR3 cells. The experiment is classed as cell-based. Put shortly:
(§1)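 OVCAR3 cells were grown in DMEM with 10% FBS and penicillin-streptomycin. Isolated mitochondria (250 μg/ml) and sonicated submitochondrial particles without outer membrane (150 μg/ml) were incubated 1 h at 25°C with compound and an ADP-regenerating system. ATP formed was quantified spectrophotometrically from glucose-6-phosphate oxidation with NADP+. Controls were DCCD 5 μM and oligomycin 1 μM.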

Experiment [4] deals with OVCAR-3. Nature of the experiment: Inhibition of ATP synthase mediated ATP production in human OVCAR3 cells at 200 uM. Format: cell-based. Put shortly: as §1
In experiment [5] the test system is OVCAR-3. Nature of the experiment: Inhibition of ATP synthase mediated ATP production in human OVCAR3 cells at 5 uM. Format: cell-based. Put shortly: as §1
Experiment [6] deals with OVCAR-3. Nature of the experiment: Inhibition of ATP synthase mediated ATP production in human OVCAR3 cells at 1 uM. Format: cell-based. Put shortly: as §1
In experiment [7] the target is T1, Putative uncharacterized protein atpE (Mycolicibacterium smegmatis, UniProt Q5TIX5). Nature of the experiment: Inhibition of Mycobacterium smegmatis MC2 155 ATP synthase subunit c-mediated ATP production. Put shortly:
(§2)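 Inverted membrane vesicles from M. smegmatis mc²155 incubated with compound at 25°C for 1 h with an ADP-regenerating system. ATP formed was quantified spectrophotometrically by following glucose-6-phosphate oxidation with NADP+. Controls were DCCD (100 μM) and oligomycin (1 μM). IC50 taken from the concentration-response of ATP synthesis.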

Experiment [8] addresses T1, Putative uncharacterized protein atpE. Nature of the experiment: Inhibition of Mycobacterium smegmatis MC2 155 ATP synthase subunit c-mediated ATP production at 100 nM. Put shortly:
as §2

Experiment [9] can be described thus: Inhibition of human ATP synthase mediated ATP production at 100 nM. Put shortly: as §1
Experiment [10] is filed under the species Mus musculus. Nature of the experiment: Inhibition of ATP synthase in M18 mouse liver mitochondria assessed as effect on oxygen consumption at 175 uM. Put shortly:
(§3)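 Mitochondria freshly isolated from M18 mouse liver or bovine heart. Oxygen was read by Clark electrode at 37°C in 20 mM Tris-HCl pH 7.3, 85 mM KCl, 5 mM KH2PO4, 2.3 mM MgCl2, 25 mM creatine and 25 mM phosphocreatine, with an ADP-regenerating system. Succinate energised the membrane; rotenone blocked complex I. Inhibition was taken as the fall in state III O2 rate. Oligomycin 0.6 μM served as control. Mean±SD of three independent experiments.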

For experiment [11], the species on record is Bos taurus. Nature of the experiment: Inhibition of ATP synthase in bovine heart mitochondria assessed as effect on oxygen consumption at 175 uM. Put shortly: as §3
For experiment [12], the species on record is Mus musculus. Nature of the experiment: Inhibition of ATP synthase in M18 mouse liver mitochondria assessed as inhibition of oxygen consumption. Put shortly:
as §3

For experiment [13], the species on record is Bos taurus. Nature of the experiment: Inhibition of ATP synthase in bovine heart mitochondria assessed as inhibition of oxygen consumption. The note with it: concentration not given here. Put shortly:
as §3

Converted amounts (≈) assume the structure as drawn. The source made the active and inactive calls. The rule behind the calls is not given here.

T1 sequence (Q5TIX5 whole entry): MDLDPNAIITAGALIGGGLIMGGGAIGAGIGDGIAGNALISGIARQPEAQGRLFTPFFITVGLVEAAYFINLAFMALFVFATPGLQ

In general, MIC refers to the lowest concentration found to suppress growth. Higher therefore signals a less susceptible organism. What is called inhibition is the change of the read-out against control, counted positive when it falls. Usually IC50 stands for the concentration that gives 50% inhibition. In the case of `COc1nc2ccc(Br)cc2cc1[C@@H](c1ccccc1)[C@@](O)(CCN(C)C)c1cccc2ccccc12` [BEDAQUILINE], the MIC in [1] came out at 0.03 µM (≈ 0.0167 µg/mL); in [2], 0.015 µM (≈ 0.00833 µg/mL). Also, the inhibition entry in experiment [3], in experiment [10] and in experiment [11] was “inactive” throughout. The inhibition is 35% in experiment [4]; over 90% in [5]; over 90% in experiment [6]; over 80% in [12]; over 50% in experiment [13]. For the same molecule, the results for the IC50 in [7], in experiment [8] and in experiment [9] were 10 nM, 10 nM and over 200000 nM, respectively.
